Test results taken from ChEMBL document CHEMBL3272322, “8-chloro-(S)- and -(R)-10-((S)-and -(R)-3'-methylethylaminopyrrolidino)- 10,11-dihydrodibenzo(b,f)thiepins. Synthesis and pharmacological studies” (J Med Chem, 1976).
Activity calls are given as the source filed them.

Experiments:
[1] = tested on: Mus musculus; experiment: Antidepressant activity in albino CD-1 mouse assessed as inhibition of reserpine-induced ptosis up to 40 mg/kg, ip; format: functional, organism-based; design: dose 40 mg/kg
Method in brief: (§1)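 CD-1 male mice were dosed ip in distilled water 60-90 min before challenge with reserpine (4 mg/kg ip). Hypothermia, sedation and ptosis were assessed. Rectal temperature was taken with a tele-thermometer fitted with a small-animal probe.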

[2] = tested on: Mus musculus; experiment: Antidepressant activity in albino CD-1 mouse assessed as inhibition of reserpine-induced sedation up to 40 mg/kg, ip; format: functional, organism-based; design: dose 40 mg/kg; method in brief: as §1
[3] = tested on: Mus musculus; experiment: Analgetic activity in albino CD-1 mouse assessed as inhibition of thermally-induced pain at 10 to 15 mg/kg, ip relative to control; format: functional; conditions: dose mg/kg 10-15; route intraperitoneal
Method in brief: (§2)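 Male albino CD-1 mice (18-25 g) were given compound ip in distilled water and tested 60-90 min later on a hot wire analgetic apparatus at 50°. Reaction times were compared with saline-pretreated controls. Each point used 5 treated and 20 control mice and is reported as mean ± SEM in seconds. Statistics were analysis of variance followed by t test or Mann-Whitney U.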

[4] = tested on: Mus musculus; experiment: Anticonvulsant activity in albino CD-1 mouse assessed as protection against pentylenetetrazol-induced clonic seizure ratio at 40 mg/kg, ip administered 60 to 90 mins before pentylenetetrazol challenge relative to control; format: functional; conditions: route intraperitoneal
Method in brief: (§3)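 Male CD-1 mice (18-25 g), 8-10 per group, received saline (1 ml/100 g) or compound (40 mg/kg) ip 60-90 min before seizure induction. Seizures were induced by iv infusion of 0.5% pentylenetetrazole solution. The minimal (clonic) and maximal (tonic) seizure thresholds were determined.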

[5] = tested on: Mus musculus; experiment: Antiparkinson activity in albino CD-1 mouse assessed as inhibition of oxotremorine-induced diarrhea, and tremors at 5 to 40 mg/kg, ip; format: functional, organism-based
[6] = tested on: Mus musculus; experiment: Neuromuscular blocking activity in albino CD-1 mouse up to 20 mg/kg, ip; format: organism-based; design: dose 20 mg/kg, route intraperitoneal; conditions: in vivo
Method in brief: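 Male CD-1 mice were dosed ip in distilled water and tested 60-90 min later. Neuromuscular blockade was judged by ability to remain on a wire mesh screen inclined at 60°.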

[7] = tested on: Mus musculus; experiment: Toxicity in ip dosed albino CD-1 mouse assessed as muscle weakness and flaccidity; format: organism-based, Muscle tissue; conditions: in vivo
[8] = tested on: Mus musculus; experiment: Neurotoxicity against ip dosed albino CD-1 mouse assessed as time of peak effect by rotarod test; format: toxicity, organism-based; conditions: in vivo
Method in brief: (§4)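 Male CD-1 mice (18-25 g), five per group, were dosed ip in distilled water. The endpoint was failure to stay for 1 min on a horizontal rod rotating at 6 rpm. Time of peak effect was determined on the rod, and TD50 was measured at that time. TD50 is given with 95% confidence limits by Litchfield-Wilcoxon.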

[9] = tested on: Mus musculus; experiment: Toxicity in albino CD-1 mouse assessed as reduction of rectal temperature at 40 mg/kg, ip; format: organism-based; design: dose 40 mg/kg, route intraperitoneal; conditions: in vivo
Method in brief: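 Rectal temperature of male CD-1 mice was recorded by tele-thermometer with a small-animal probe at time of peak activity (60-90 min) after 40 mg/kg ip in distilled water.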

[10] = tested on: Ileum; experiment: Antispasmodic activity in guinea pig ileum assessed as inhibition of acetylcholine-induced contraction at 10^-8 to 10^-6 M; format: functional, tissue-based; conditions: Cavia porcellus
Method in brief: (§5)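 Isolated guinea pig ileum (both sexes) was suspended in Krebs' solution at 37 ± 0.5°, gassed with 95% O2-5% CO2. Antihistaminic, anticholinergic and nonselective antispasmodic activity were measured.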

[11] = tested on: Mus musculus; experiment: Analgetic activity in albino CD-1 mouse assessed as inhibition of thermally-induced pain at 20 to 40 mg/kg, ip relative to control; format: functional; design: scale not given: the % may be the effect or the level left; conditions: dose mg/kg 20-40; route intraperitoneal; method in brief: as §2
[12] = tested on: Mus musculus; experiment: Anticonvulsant activity in albino CD-1 mouse assessed as protection against pentylenetetrazol-induced tonic seizure ratio at 40 mg/kg, ip administered 60 to 90 mins before pentylenetetrazol challenge relative to control; format: functional; conditions: route intraperitoneal; method in brief: as §3
[13] = tested on: Mus musculus; experiment: Antiparkinson activity in albino CD-1 mouse assessed as inhibition of oxotremorine-induced salivation at 100 mg/kg, ip; format: functional
Method in brief: (§6)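 Five male CD-1 mice per group were pretreated ip with saline or compound 60-90 min before oxotremorine 1.0 mg/kg ip. Oxotremorine-induced hypothermia or salivation was then assessed.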

[14] = tested on: Mus musculus; experiment: Acute toxicity in ip dosed albino CD-1 mouse assessed as mortality after 2 to 3 hrs; format: organism-based; conditions: in vivo
[15] = Neurotoxicity against ip dosed albino CD-1 mouse by rotarod test; format: toxicity, organism-based; conditions: in vivo; method in brief: as §4
[16] = tested on: Mus musculus; experiment: Antiparkinson activity in albino CD-1 mouse assessed as inhibition of oxotremorine-induced diarrhea, and tremors at 5 mg/kg, ip; format: functional; design: scale not given: the % may be the effect or the level left; conditions: route intraperitoneal
[17] = tested on: Mus musculus; experiment: Antiparkinson activity in albino CD-1 mouse assessed as inhibition of oxotremorine-induced hypothermia at 40 mg/kg, ip; format: functional, organism-based; design: dose 40 mg/kg; method in brief: as §6
[18] = tested on: Mus musculus; experiment: Antiparkinson activity in albino CD-1 mouse assessed as inhibition of oxotremorine-induced diarrhea, and tremors at 20 to 40 mg/kg, ip; format: functional; design: scale not given: the % may be the effect or the level left; conditions: dose mg/kg 20-40; route intraperitoneal
[19] = tested on: Mus musculus; experiment: Antiparkinson activity in ip dosed albino CD-1 mouse assessed as inhibition of oxotremorine-induced diarrhea, and tremors; format: functional, organism-based
[20] = Acute toxicity in ip dosed albino CD-1 mouse after 24 hrs; format: organism-based; conditions: in vivo
Method in brief: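 Male albino CD-1 mice (18-25 g), groups of eight. Each mouse got a single ip injection of compound dissolved in distilled water. Lethality was scored 24 hr after dosing. LD50 was calculated with 95% confidence limits by the Litchfield and Wilcoxon method.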

[21] = tested on: Ileum; experiment: Antispasmodic activity in guinea pig ileum assessed as inhibition of histamine-induced contraction at 10^-8 to 10^-6 M; format: functional, tissue-based; conditions: Cavia porcellus; method in brief: as §5
[22] = tested on: Mus musculus; experiment: Antidepressant activity in albino CD-1 mouse assessed as potentiation of L-dopa-induced effect up to 40 mg/kg, ip; format: functional, organism-based; design: dose 40 mg/kg
Method in brief: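 Compound was given ip in distilled water to male CD-1 mice. Potentiation of stimulation induced by L-Dopa (100 mg/kg ip) was assessed.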

[23] = tested on: Mus musculus; experiment: Analgetic activity in albino CD-1 mouse assessed as inhibition of thermally-induced pain at 10 to 20 mg/kg, ip; format: functional, organism-based; method in brief: as §2
[24] = tested on: Mus musculus; experiment: Antidepressant activity in albino CD-1 mouse assessed as inhibition of reserpine-induced hypothermia up to 40 mg/kg, ip; format: functional, organism-based; design: dose 40 mg/kg; method in brief: as §1
[25] = tested on: Mus musculus; experiment: Antipsychotic activity in ip dosed albino CD-1 mouse assessed as spontaneous motor activity for 15 mins intervals for 2 hrs by conditioned avoidance test; format: functional; conditions: for ED50: CD-1, ip
[26] = tested on: Mus musculus; experiment: Analgetic activity in albino CD-1 mouse assessed as inhibition of thermally-induced pain at 5 mg/kg, ip; format: functional, organism-based; design: dose 5 mg/kg; method in brief: as §2
[27] = tested on: Ileum; experiment: Antispasmodic activity in guinea pig ileum assessed as inhibition of barium chloride-induced spasm at 5 x 10^-7 M; format: functional; conditions: Cavia porcellus; method in brief: as §5

SMILES | Activity [1] | Activity [2] | fold change (FC) [3] | Ratio [4] | Activity [5] | Activity [6] | Activity [7] | Time [8] [min] | T [9] [°C] | inhibition [10] | Activity [11] [%] | Ratio [12] | Activity [14] | TD50 [15] [mg/kg] | Activity [17] | Activity [19] | LD50 at 24 h [20] [mg/kg] | inhibition [21] | Activity [22] | Activity [23] | also measured
CCN(C)[C@H]1CCN([C@H]2Cc3ccccc3Sc3ccc(Cl)cc32)C1 | inactive | inactive | 1.5 | 1.16 | Active | Non-toxic | Toxic | 60 | 5.1 | Active | 23 | 0.93 | Toxic | 6.2 | inactive | Dose-dependent effect | 175 | Active | inactive | Active | Activity [13]: inactive; Activity [16]: 60%; Activity [18]: 93%; Activity [24]: inactive; Activity [25]: Dose-dependent effect; ED50 [25]: 6.8 mg/kg; Activity [26]: Active; inhibition at 0.5 µM [27]: 40%
CCN(C)[C@@H]1CCN([C@H]2Cc3ccccc3Sc3ccc(Cl)cc32)C1 | inactive | inactive | 1.5 | 1.24 | Active | Non-toxic | Toxic | 60 | 5.1 | Active | 23 | 0.73 | Toxic | 13.6 | inactive | Dose-dependent effect | 186 | Active | inactive | Active | Activity [13]: inactive; Activity [24]: inactive; Activity [25]: Dose-dependent effect; ED50 [25]: 12 mg/kg; inhibition at 0.5 µM [27]: 40%
CCN(C)[C@H]1CCN([C@@H]2Cc3ccccc3Sc3ccc(Cl)cc32)C1 | inactive | inactive | 1.5 | 1.27 | Active | Non-toxic | Toxic | 60 | 5.1 | Active | 23 | 1 | Toxic | 12.5 | inactive | Dose-dependent effect | 177 | Active | inactive | Active | Activity ([13]; route intraperitoneal): 27%; Activity [24]: inactive; Activity [25]: Dose-dependent effect; ED50 [25]: 12 mg/kg; inhibition at 0.5 µM [27]: 40%
CCN(C)[C@@H]1CCN([C@@H]2Cc3ccccc3Sc3ccc(Cl)cc32)C1 | inactive | inactive | 1.5 | 1.08 | Active | Non-toxic | Toxic | 60 | 5.1 | Active | 23 | 0.75 | Toxic | 6.4 | inactive | Dose-dependent effect | 217 | Active | inactive | Active | Activity ([13]; route intraperitoneal): 60%; Activity [16]: 60%; Activity [18]: 93%; Activity [24]: inactive; Activity [25]: Dose-dependent effect; ED50 [25]: 6.4 mg/kg; Activity [26]: Active; inhibition at 0.5 µM [27]: 40%
